This note sets out measurements from ChEMBL document CHEMBL4330085, “Peptidomimetic plasmepsin inhibitors with potent anti-malarial activity and selectivity against cathepsin D” (Eur J Med Chem, 2019).

Active and inactive are the calls of the source. The rule behind the calls is not given here.

One experiment deals with Plasmepsin I (Plasmodium falciparum, UniProt P39898). The experiment can be described thus: Inhibition of Plasmodium falciparum plasmepsin 1 using DABCYL-Glu-Arg-Nle-Phe-Leu-Ser-Phe-Pro-EDANS as substrate preincubated for 30 mins followed by substrate addition and measured every min for 8 to 15 mins by FRET assay.
Chain of Plasmepsin I (P39898 whole entry): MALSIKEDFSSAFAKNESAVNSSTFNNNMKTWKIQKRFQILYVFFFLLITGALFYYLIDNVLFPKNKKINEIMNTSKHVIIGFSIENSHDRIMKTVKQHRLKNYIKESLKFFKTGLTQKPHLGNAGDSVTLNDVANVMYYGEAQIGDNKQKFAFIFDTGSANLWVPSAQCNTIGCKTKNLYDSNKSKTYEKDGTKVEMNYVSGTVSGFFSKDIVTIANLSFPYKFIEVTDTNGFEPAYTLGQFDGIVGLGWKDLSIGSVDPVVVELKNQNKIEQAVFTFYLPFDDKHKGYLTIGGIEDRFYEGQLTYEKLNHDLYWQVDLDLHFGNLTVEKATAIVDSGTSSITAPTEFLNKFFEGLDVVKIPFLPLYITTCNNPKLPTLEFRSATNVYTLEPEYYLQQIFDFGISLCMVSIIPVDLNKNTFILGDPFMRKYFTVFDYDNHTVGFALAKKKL
Another experiment has as its target Plasmepsin II (Plasmodium falciparum, UniProt P46925). As to the kind of experiment: Inhibition of Plasmodium falciparum plasmepsin 2 using DABCYL-Glu-Arg-Nle-Phe-Leu-Ser-Phe-Pro-EDANS as substrate preincubated for 30 mins followed by substrate addition and measured every min for 8 to 15 mins by FRET assay.
The target of a further experiment is Cathepsin D (Homo sapiens, UniProt P07339). The experiment can be described thus: Inhibition of human cathepsin D using DABCYL-Glu-Arg-Nle-Phe-Leu-Ser-Phe-Pro-EDANS as substrate preincubated for 30 mins followed by substrate addition and measured every min for 8 to 15 mins by FRET assay.
Chain of Cathepsin D (P07339 65-162 limits assumed): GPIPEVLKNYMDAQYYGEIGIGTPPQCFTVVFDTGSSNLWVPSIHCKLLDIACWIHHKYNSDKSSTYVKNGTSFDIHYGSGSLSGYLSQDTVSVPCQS
Chain of Cathepsin D (P07339 169-412 limits assumed): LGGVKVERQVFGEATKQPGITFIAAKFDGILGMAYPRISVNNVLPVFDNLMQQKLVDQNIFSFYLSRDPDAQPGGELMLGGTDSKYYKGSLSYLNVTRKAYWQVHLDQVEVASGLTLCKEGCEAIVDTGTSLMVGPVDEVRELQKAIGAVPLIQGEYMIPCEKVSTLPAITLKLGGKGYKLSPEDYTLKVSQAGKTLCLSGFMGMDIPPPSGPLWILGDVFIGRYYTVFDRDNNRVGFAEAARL
In another experiment the test system is Plasmodium falciparum. As to the kind of experiment: Antimalarial activity against blood stage form of Plasmodium falciparum 3D7 infected in erythrocytes after 96 hrs by SYBR Green I dye-based spectrophotometric analysis. The class given is functional, organism-based. The following applies: 3D7, 96 h. In short, it runs like this:
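P. falciparum blood-stage growth was read by SYBR Green fluorescence after a 96 h incubation (2 erythrocytic cycles). EC50 values came from triplicate samples in 2 separate biological assays, with a reference inhibitor as positive control.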

Experiment [1] has as its target Plasmepsin X (Plasmodium falciparum (isolate 3D7)) (UniProt Q8IAS0). The experiment can be described thus: Inhibition of Plasmodium falciparum plasmepsin 10-mediated SUB1 maturation and egress assessed as reduction in SERA5 P50 level at 10 nM by Western blot analysis. For orientation: In western blotting, separated proteins are transferred to a membrane and probed.
The target of the next experiment is Plasmepsin 4 (Plasmodium falciparum, UniProt Q17SB2). The experiment can be described thus: Inhibition of Plasmodium falciparum plasmepsin 4 using DABCYL-Glu-Arg-Nle-Phe-Leu-Ser-Phe-Pro-EDANS as substrate preincubated for 30 mins followed by substrate addition and measured every min for 8 to 15 mins by FRET assay.
Chain of Plasmepsin 4 (Q17SB2 whole entry): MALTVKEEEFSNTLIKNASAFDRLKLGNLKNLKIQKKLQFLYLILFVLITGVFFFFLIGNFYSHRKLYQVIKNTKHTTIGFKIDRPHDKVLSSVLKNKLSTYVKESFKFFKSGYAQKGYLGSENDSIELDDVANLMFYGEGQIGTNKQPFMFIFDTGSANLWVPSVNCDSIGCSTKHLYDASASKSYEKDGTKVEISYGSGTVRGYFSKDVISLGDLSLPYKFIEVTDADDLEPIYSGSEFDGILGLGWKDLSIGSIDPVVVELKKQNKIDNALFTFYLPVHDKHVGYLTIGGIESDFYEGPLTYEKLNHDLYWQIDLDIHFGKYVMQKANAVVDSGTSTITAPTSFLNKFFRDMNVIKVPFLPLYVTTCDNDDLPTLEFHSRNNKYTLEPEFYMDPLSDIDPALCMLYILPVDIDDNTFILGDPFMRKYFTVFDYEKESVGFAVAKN
Experiment [2] deals with Plasmepsin X (Plasmodium falciparum (isolate 3D7)) (UniProt Q8IAS0). The experiment can be described thus: Inhibition of Plasmodium falciparum plasmepsin 10-mediated SUB1 maturation and egress assessed as enrichment of SUB1 p54 form level at 10 nM after 8 hrs by Western blot analysis. An outline of the steps: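 Synchronous cultures of immature intracellular parasites were exposed for ~8 h to compound at 10 nM. Controls were vehicle (DMSO, 1% v/v) and a cGMP-dependent protein kinase inhibitor at 2 μM. Parasite extracts were analysed by Western blot with anti-SUB1 antibody, scoring the p54 and p47 forms.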
Chain of Plasmepsin X (Plasmodium falciparum (isolate 3D7)) (Q8IAS0 whole entry): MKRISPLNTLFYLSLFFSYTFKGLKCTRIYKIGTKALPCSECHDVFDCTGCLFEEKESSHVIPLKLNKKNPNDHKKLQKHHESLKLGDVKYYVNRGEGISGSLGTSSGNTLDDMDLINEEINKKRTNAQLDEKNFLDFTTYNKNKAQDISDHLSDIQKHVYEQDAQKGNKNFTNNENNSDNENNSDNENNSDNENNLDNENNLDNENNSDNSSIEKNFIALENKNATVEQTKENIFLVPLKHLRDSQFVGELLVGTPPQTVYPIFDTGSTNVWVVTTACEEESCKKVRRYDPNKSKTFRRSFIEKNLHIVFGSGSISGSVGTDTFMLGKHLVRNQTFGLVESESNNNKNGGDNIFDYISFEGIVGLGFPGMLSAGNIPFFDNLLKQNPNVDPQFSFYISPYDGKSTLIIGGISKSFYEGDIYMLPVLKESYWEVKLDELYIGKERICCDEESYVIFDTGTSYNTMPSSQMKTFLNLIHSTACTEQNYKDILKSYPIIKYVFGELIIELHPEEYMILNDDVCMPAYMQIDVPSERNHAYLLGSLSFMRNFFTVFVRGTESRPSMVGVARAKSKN

Chain of Plasmepsin II (P46925 whole entry): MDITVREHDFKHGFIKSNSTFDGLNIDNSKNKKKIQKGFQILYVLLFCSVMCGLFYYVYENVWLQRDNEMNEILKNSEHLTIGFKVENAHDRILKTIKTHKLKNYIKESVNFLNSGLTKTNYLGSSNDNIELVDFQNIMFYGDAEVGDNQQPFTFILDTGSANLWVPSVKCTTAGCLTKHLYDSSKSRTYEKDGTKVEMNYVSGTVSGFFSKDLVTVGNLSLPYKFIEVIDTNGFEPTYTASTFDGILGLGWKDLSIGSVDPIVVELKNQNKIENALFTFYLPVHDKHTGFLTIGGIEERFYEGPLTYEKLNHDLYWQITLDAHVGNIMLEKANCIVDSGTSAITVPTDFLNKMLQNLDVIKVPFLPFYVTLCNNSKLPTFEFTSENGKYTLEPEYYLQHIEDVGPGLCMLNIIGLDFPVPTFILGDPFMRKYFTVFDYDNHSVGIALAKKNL

For orientation: IC50 means the concentration that inhibits the measured activity by half. A high value points to weaker potency in that assay. What is called EC50 is the concentration that produces a half-maximal response. Low values mean higher potency in that assay, high ones lower potency in that assay. In the case of `CCCN(CCC)C(=O)c1cccc(C(=O)N[C@@H](Cc2ccccc2)[C@H](O)CNC(C)(C)c2cccc(OC)c2)c1`, the IC50 on Plasmepsin I is 3.1 µM; at Plasmepsin II it was 1.7 µM; at Cathepsin D, 1.15 µM; against Plasmepsin 4, 0.058 µM. Moreover, in the experiment on Plasmodium falciparum, the concentration giving a half-maximal response (EC50) was found to be 0.0003 µM. Further, the inhibition result in experiment [1] and in experiment [2] was “Active” in each case.

Take `COc1cccc(C(C)(C)NC[C@@H](O)[C@H](Cc2ccccc2)NC(=O)c2cc(C(=O)NCc3ccccc3)cc(N3CCCCC3)c2)c1`: the IC50 stood at 0.22 µM against Cathepsin D and 0.038 µM against Plasmepsin 4.

For `COc1cccc(C(C)(C)NC[C@@H](O)[C@H](Cc2ccccc2)NC(=O)c2cc(C(=O)N(CCC(F)(F)F)CCC(F)(F)F)cc(N3CCCCC3)c2)c1`, the half-inhibitory concentration (IC50) against Cathepsin D came out at 0.12 µM; on Plasmepsin 4, 0.21 µM.

For the molecule `CCCN(CCC)C(=O)c1cc(C#N)cc(C(=O)N[C@@H](Cc2ccccc2)[C@H](O)CNC(C)(C)c2cccc(OC)c2)c1`, the results for the IC50 against Cathepsin D and against Plasmepsin 4 were 0.56 µM and 0.059 µM, respectively.

On to `COc1cccc(C(C)(C)NC[C@@H](O)[C@H](Cc2ccccc2)NC(=O)c2cc(C(=O)NCCOC(C)(C)C)cc(N3CCCCC3)c2)c1`, for which the IC50 against Cathepsin D amounted to 0.15 µM; against Plasmepsin 4, 0.031 µM.

`CCCN(CCC)C(=O)c1cc(Cl)cc(C(=O)N[C@@H](Cc2ccccc2)[C@H](O)CNC(C)(C)c2cccc(OC)c2)c1`: the concentration for half-maximal inhibition (IC50) against Cathepsin D was found to be 0.096 µM; on Plasmepsin 4, 0.008 µM.

Regarding `COCCN(CCOC)C(=O)c1cc(C(=O)N[C@@H](Cc2ccccc2)[C@H](O)CNC(C)(C)c2cccc(OC)c2)cc(N2CCCCC2)c1`, the IC50 against Cathepsin D came to 0.1 µM; against Plasmepsin 4, 0.037 µM.

For `COc1cccc(C(C)(C)NC[C@@H](O)[C@H](Cc2ccccc2)NC(=O)c2cccc(C(=O)NCCC(F)(F)F)c2)c1`, the IC50 against Plasmepsin I was 10.3 µM; against Plasmepsin II, 10.4 µM; at Cathepsin D it was 4.9 µM; on Plasmepsin 4, 0.15 µM. In the experiment on Plasmodium falciparum, this molecule registered an EC50 of 0.006 µM.

For the molecule `CCCN(CCC)C(=O)c1cc(C)cc(C(=O)N[C@@H](Cc2ccccc2)[C@H](O)CNC(C)(C)c2cccc(OC)c2)c1`, the IC50 at Cathepsin D is 0.21 µM; against Plasmepsin 4, 0.023 µM.

`COc1cccc(C(C)(C)NC[C@@H](O)[C@H](Cc2ccccc2)NC(=O)c2cc(C(=O)NCC3CCCCC3)cc(N3CCCCC3)c2)c1`: the IC50 at Cathepsin D is 0.15 µM; at Plasmepsin 4, 0.09 µM.

Take `COc1cccc(C(C)(C)NC[C@@H](O)[C@H](Cc2ccccc2)NC(=O)c2cc(C(=O)NCCO)cc(N3CCCCC3)c2)c1`: the IC50 against Cathepsin D was 1.42 µM; at Plasmepsin 4, 0.21 µM.

As to `COCCNC(=O)c1cc(C(=O)N[C@@H](Cc2ccccc2)[C@H](O)CNC(C)(C)c2cccc(OC)c2)cc(N2CCCCC2)c1`, the 50% inhibitory concentration (IC50) against Cathepsin D came to 0.75 µM; against Plasmepsin 4, 0.05 µM.

`COc1cccc(C(C)(C)NC[C@@H](O)[C@H](Cc2ccccc2)NC(=O)c2cc(C(=O)NCCCO)cc(N3CCCCC3)c2)c1`: the IC50 came to 2.25 µM against Cathepsin D and 0.093 µM against Plasmepsin 4.

Take `COc1cccc(C(C)(C)NC[C@@H](O)[C@H](Cc2ccccc2)NC(=O)c2cc(C(=O)N(CCO)CCO)cc(N3CCCCC3)c2)c1`: the IC50 against Cathepsin D is 0.27 µM; at Plasmepsin 4, 0.068 µM.

For the molecule `COc1cccc(C(C)(C)NC[C@@H](O)[C@H](Cc2ccccc2)NC(=O)c2cc(C(=O)NC(C)(C)CO)cc(N3CCCCC3)c2)c1`, the IC50 on Cathepsin D is 1.46 µM; against Plasmepsin 4 it was 0.12 µM.

Regarding `COc1cccc(C(C)(C)NC[C@@H](O)[C@H](Cc2ccccc2)NC(=O)c2cc(C(=O)NCC(C)(C)C)cc(N3CCCCC3)c2)c1`, the IC50 against Plasmepsin I stood at 2 µM; at Plasmepsin II, 0.85 µM; against Cathepsin D, 0.4 µM; on Plasmepsin 4 it was 0.027 µM. The molecule further displayed an EC50 with Plasmodium falciparum of 0.006 µM.

For `CCCN(CCC)C(=O)c1cc(F)cc(C(=O)N[C@@H](Cc2ccccc2)[C@H](O)CNC(C)(C)c2cccc(OC)c2)c1`, the IC50 against Plasmepsin I stood at 1.1 µM; against Plasmepsin II, 1.1 µM; against Cathepsin D, 1 µM; at Plasmepsin 4, 0.05 µM. Besides, the EC50 with Plasmodium falciparum was determined as 0.0015 µM. Moreover, the inhibition result in experiment [1] and in experiment [2] was “Active” in each case.

As to `COc1cccc(C(C)(C)NC[C@@H](O)[C@H](Cc2ccccc2)NC(=O)c2cc(C(=O)N(CC(C)C)CC(C)C)cc(N3CCCCC3)c2)c1`, the half-maximal inhibitory concentration (IC50) amounted to 1.3 µM on Cathepsin D and 0.5 µM against Plasmepsin 4.

For `COc1cccc(C(C)(C)NC[C@@H](O)[C@H](Cc2ccccc2)NC(=O)c2cc(C(=O)NCC3CC3)cc(N3CCCCC3)c2)c1`, the IC50 was found to be 1.8 µM at Plasmepsin I, 0.5 µM against Plasmepsin II, 0.76 µM at Cathepsin D and 0.03 µM at Plasmepsin 4. The EC50 with Plasmodium falciparum came to 0.0018 µM.

For the molecule `CCCN(CCC)C(=O)c1cc(C(=O)N[C@@H](Cc2ccccc2)[C@H](O)CNC(C)(C)c2cccc(OC)c2)cc(C(=O)N(CCC)CCC)c1`, the half-inhibitory concentration (IC50) amounted to 0.78 µM at Plasmepsin I, 0.27 µM against Plasmepsin II, 0.7 µM against Cathepsin D and 0.018 µM against Plasmepsin 4. The molecule also displayed an EC50 in the experiment with Plasmodium falciparum of 0.006 µM.

In the case of `COc1cccc(C(C)(C)NC[C@@H](O)[C@H](Cc2ccccc2)NC(=O)c2cc(C(=O)NCC(C)(C)O)cc(N3CCCCC3)c2)c1`, the results for the half-inhibitory concentration (IC50) against Cathepsin D and at Plasmepsin 4 were 1.66 µM and 0.1 µM, respectively.

Consider `COc1cccc(C(C)(C)NC[C@@H](O)[C@H](Cc2ccccc2)NC(=O)c2cc(C(=O)N(C)C)cc(N3CCCCC3)c2)c1`, for which the values for the IC50 at Cathepsin D and against Plasmepsin 4 were 0.5 µM and 0.087 µM, respectively.

For `COc1cccc(C(C)(C)NC[C@@H](O)[C@H](Cc2ccccc2)NC(=O)c2cc(C(=O)NCCN(C)C)cc(N3CCCCC3)c2)c1`, the 50% inhibitory concentration (IC50) came to 4.8 µM on Cathepsin D and 0.36 µM on Plasmepsin 4.

Regarding `COc1cccc(C(C)(C)NC[C@@H](O)[C@H](Cc2ccccc2)NC(=O)c2cccc(C(=O)NCC(C)(C)C)c2)c1`, the IC50 on Plasmepsin I is 5.6 µM; against Plasmepsin II it was 7.1 µM; against Cathepsin D, 3.8 µM; at Plasmepsin 4, 0.076 µM. The molecule further yielded an EC50 in the experiment with Plasmodium falciparum of 0.002 µM.

Consider `COc1cccc(C(C)(C)NC[C@@H](O)[C@H](Cc2ccccc2)NC(=O)c2cc(C(=O)NCCC(F)(F)F)cc(N3CCCCC3)c2)c1`, for which the 50% inhibitory concentration (IC50) against Plasmepsin I is 2.5 µM; at Plasmepsin II, 2.2 µM; against Cathepsin D it was 0.58 µM; at Plasmepsin 4, 0.024 µM. The same molecule yielded a 50% effective concentration (EC50) in the experiment with Plasmodium falciparum of 0.002 µM.

As to `CCN(CC)C(=O)c1cc(C(=O)N[C@@H](Cc2ccccc2)[C@H](O)CNC(C)(C)c2cccc(OC)c2)cc(N2CCCCC2)c1`, the IC50 on Plasmepsin I was 0.8 µM; against Plasmepsin II, 0.16 µM; against Cathepsin D it was 0.25 µM; against Plasmepsin 4, 0.014 µM. Besides, in the experiment on Plasmodium falciparum, a half-maximal response (EC50) required 0.0015 µM. In experiment [2], the inhibition result was “Active”.

Take `CCCN(CCC)C(=O)c1cc(C(=O)N[C@@H](Cc2ccccc2)[C@H](O)CNC(C)(C)c2cccc(OC)c2)cc(C(F)(F)F)c1`: the IC50 was found to be 0.067 µM at Cathepsin D and 0.015 µM on Plasmepsin 4.

`COc1cccc(C(C)(C)NC[C@@H](O)[C@H](Cc2ccccc2)NC(=O)c2cc(C(=O)NCC(C)(C)OC)cc(N3CCCCC3)c2)c1`: the IC50 at Plasmepsin I is 7.4 µM; against Plasmepsin II it was 5.4 µM; against Cathepsin D, 2.1 µM; against Plasmepsin 4, 0.048 µM. The same molecule showed an EC50 in the experiment on Plasmodium falciparum of 0.002 µM.
